# Assay results taken from ChEMBL document CHEMBL1150832, “Phenylnaphthalene compounds from the subterranean part of Vitex rotundifolia and their antibacterial activity against methicillin-resistant Staphylococcus aureus” (2001).
# Active and inactive are the calls of the source. The calls are words filed in the database; no cut-off is given here.
# Assays:
# Staphylococcus aureus [1] = assay: Antimicrobial activity against methicillin-sensitive Staphylococcus aureus ATCC 6538 at 100 ug after 20 hrs by agar plate diffusion assay; assay type: functional, organism-based
# Outline: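 Agar disk diffusion. Cells were grown on Mueller-Hinton agar at 37 °C for 24 h, resuspended in Mueller-Hinton broth to 108 CFU/mL and incubated again. They were then diluted to 105 CFU/mL and used to inoculate Mueller-Hinton agar plates. 6 mm disks loaded with 100 µg compound were placed on the plates and incubated 20 h at 37 °C. Inhibition zones >10 mm were scored positive.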
# Staphylococcus aureus [2] = assay: Antimicrobial activity against methicillin-resistant Staphylococcus aureus 0001 at 100 ug after 20 hrs by agar plate diffusion assay; assay type: functional, organism-based
# Outline: (§1)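 Disk diffusion against MRSA clinical isolates from Tokushima University Hospital. Cells were grown on Mueller-Hinton agar at 37 °C for 24 h, resuspended in Mueller-Hinton broth, and diluted to 10^5 CFU/mL to seed Mueller-Hinton agar plates. 6 mm disks loaded with 100 µg compound were incubated 20 h at 37 °C. Inhibition zones over 10 mm in diameter were scored positive.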
# Staphylococcus aureus [3] = assay: Antimicrobial activity against methicillin-resistant Staphylococcus aureus 0002 at 100 ug after 20 hrs by agar plate diffusion assay; assay type: functional, organism-based; outline: as §1
# Staphylococcus aureus [4] = assay: Antimicrobial activity against methicillin-resistant Staphylococcus aureus 0003 at 100 ug after 20 hrs by agar plate diffusion assay; assay type: functional, organism-based; outline: as §1
# Staphylococcus aureus [5] = assay: Antimicrobial activity against methicillin-resistant Staphylococcus aureus 0004 at 100 ug after 20 hrs by agar plate diffusion assay; assay type: functional, organism-based; outline: as §1
# Staphylococcus aureus [6] = assay: Antimicrobial activity against methicillin-resistant Staphylococcus aureus 0005 at 100 ug after 20 hrs by agar plate diffusion assay; assay type: functional, organism-based; outline: as §1
# Staphylococcus aureus [7] = assay: Antimicrobial activity against methicillin-resistant Staphylococcus aureus 0006 at 100 ug after 20 hrs by agar plate diffusion assay; assay type: functional, organism-based; outline: as §1
# Staphylococcus aureus [8] = assay: Antimicrobial activity against methicillin-resistant Staphylococcus aureus 0007 at 100 ug after 20 hrs by agar plate diffusion assay; assay type: functional, organism-based; outline: as §1
# Staphylococcus aureus [9] = assay: Antimicrobial activity against methicillin-resistant Staphylococcus aureus 0008 at 100 ug after 20 hrs by agar plate diffusion assay; assay type: functional, organism-based; outline: as §1
# Staphylococcus aureus [10] = assay: Antimicrobial activity against methicillin-resistant Staphylococcus aureus 0009 at 100 ug after 20 hrs by agar plate diffusion assay; assay type: functional, organism-based; outline: as §1
# Staphylococcus aureus [11] = assay: Antimicrobial activity against methicillin-resistant Staphylococcus aureus 0012 at 100 ug after 20 hrs by agar plate diffusion assay; assay type: functional, organism-based; outline: as §1
# Staphylococcus aureus [12] = assay: Antimicrobial activity against methicillin-resistant Staphylococcus aureus 0013 at 100 ug after 20 hrs by agar plate diffusion assay; assay type: functional, organism-based; outline: as §1
# Staphylococcus aureus [13] = assay: Antimicrobial activity against methicillin-resistant Staphylococcus aureus 0016 at 100 ug after 20 hrs by agar plate diffusion assay; assay type: functional, organism-based; outline: as §1
# Staphylococcus aureus [14] = assay: Antimicrobial activity against methicillin-resistant Staphylococcus aureus 0017 at 100 ug after 20 hrs by agar plate diffusion assay; assay type: functional, organism-based; outline: as §1
# Staphylococcus aureus [15] = assay: Antimicrobial activity against methicillin-resistant Staphylococcus aureus 0018 at 100 ug after 20 hrs by agar plate diffusion assay; assay type: functional, organism-based; outline: as §1
# Staphylococcus aureus [16] = assay: Antimicrobial activity against methicillin-resistant Staphylococcus aureus 0019 at 100 ug after 20 hrs by agar plate diffusion assay; assay type: functional, organism-based; outline: as §1
# Staphylococcus aureus [17] = assay: Antimicrobial activity against methicillin-resistant Staphylococcus aureus 0020 at 100 ug after 20 hrs by agar plate diffusion assay; assay type: functional, organism-based; outline: as §1
# Staphylococcus aureus [18] = assay: Antimicrobial activity against methicillin-resistant Staphylococcus aureus 0021 at 100 ug after 20 hrs by agar plate diffusion assay; assay type: functional, organism-based; outline: as §1
# Staphylococcus aureus [19] = assay: Antimicrobial activity against methicillin-resistant Staphylococcus aureus 0022 at 100 ug after 20 hrs by agar plate diffusion assay; assay type: functional, organism-based; outline: as §1
# Staphylococcus aureus [20] = assay: Antimicrobial activity against methicillin-resistant Staphylococcus aureus 0001 after 20 hrs by serial twofold dilution method; assay type: functional; settings: Staphylococcus aureus, 0001, 20 h
# Outline: (§2)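 Agar dilution MIC on Mueller-Hinton agar, following the Japanese Society for Antimicrobial Chemotherapy (1981) method. MRSA clinical isolates from Tokushima University Hospital were grown on Mueller-Hinton agar at 37 °C for 24 h, then resuspended in Mueller-Hinton broth. Suspensions of 1 × 10^6 CFU/mL were spotted with a replicating device. Plates were read after 20 h at 37 °C.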
# Staphylococcus aureus [21] = assay: Antimicrobial activity against methicillin-resistant Staphylococcus aureus 0002 after 20 hrs by serial twofold dilution method; assay type: functional; settings: Staphylococcus aureus, 0002, 20 h; outline: as §2
# Staphylococcus aureus [22] = assay: Antimicrobial activity against methicillin-resistant Staphylococcus aureus 0003 after 20 hrs by serial twofold dilution method; assay type: functional; settings: Staphylococcus aureus, 0003, 20 h; outline: as §2
# Staphylococcus aureus [23] = assay: Antimicrobial activity against methicillin-resistant Staphylococcus aureus 0004 after 20 hrs by serial twofold dilution method; assay type: functional; settings: Staphylococcus aureus, 0004, 20 h; outline: as §2
# Staphylococcus aureus [24] = assay: Antimicrobial activity against methicillin-resistant Staphylococcus aureus 0005 after 20 hrs by serial twofold dilution method; assay type: functional; settings: Staphylococcus aureus, 0005, 20 h; outline: as §2
# Staphylococcus aureus [25] = assay: Antimicrobial activity against methicillin-resistant Staphylococcus aureus 0006 after 20 hrs by serial twofold dilution method; assay type: functional; settings: Staphylococcus aureus, 0006, 20 h; outline: as §2
# Staphylococcus aureus [26] = assay: Antimicrobial activity against methicillin-resistant Staphylococcus aureus 0007 after 20 hrs by serial twofold dilution method; assay type: functional; settings: Staphylococcus aureus, 0007, 20 h; outline: as §2
# Staphylococcus aureus [27] = assay: Antimicrobial activity against methicillin-resistant Staphylococcus aureus 0008 after 20 hrs by serial twofold dilution method; assay type: functional; settings: Staphylococcus aureus, 0008, 20 h; outline: as §2
# Staphylococcus aureus [28] = assay: Antimicrobial activity against methicillin-resistant Staphylococcus aureus 0009 after 20 hrs by serial twofold dilution method; assay type: functional; settings: Staphylococcus aureus, 0009, 20 h; outline: as §2
# Staphylococcus aureus [29] = assay: Antimicrobial activity against methicillin-resistant Staphylococcus aureus 0012 after 20 hrs by serial twofold dilution method; assay type: functional; settings: Staphylococcus aureus, 0012, 20 h; outline: as §2
# Staphylococcus aureus [30] = assay: Antimicrobial activity against methicillin-resistant Staphylococcus aureus 0013 after 20 hrs by serial twofold dilution method; assay type: functional; settings: Staphylococcus aureus, 0013, 20 h; outline: as §2
# Staphylococcus aureus [31] = assay: Antimicrobial activity against methicillin-resistant Staphylococcus aureus 0016 after 20 hrs by serial twofold dilution method; assay type: functional; settings: Staphylococcus aureus, 0016, 20 h; outline: as §2
# Staphylococcus aureus [32] = assay: Antimicrobial activity against methicillin-resistant Staphylococcus aureus 0017 after 20 hrs by serial twofold dilution method; assay type: functional; settings: Staphylococcus aureus, 0017, 20 h; outline: as §2
# Staphylococcus aureus [33] = assay: Antimicrobial activity against methicillin-resistant Staphylococcus aureus 0018 after 20 hrs by serial twofold dilution method; assay type: functional; settings: Staphylococcus aureus, 0018, 20 h; outline: as §2
# Staphylococcus aureus [34] = assay: Antimicrobial activity against methicillin-resistant Staphylococcus aureus 0019 after 20 hrs by serial twofold dilution method; assay type: functional; settings: Staphylococcus aureus, 0019, 20 h; outline: as §2
# Staphylococcus aureus [35] = assay: Antimicrobial activity against methicillin-resistant Staphylococcus aureus 0020 after 20 hrs by serial twofold dilution method; assay type: functional; settings: Staphylococcus aureus, 0020, 20 h; outline: as §2
# Staphylococcus aureus [36] = assay: Antimicrobial activity against methicillin-resistant Staphylococcus aureus 0021 after 20 hrs by serial twofold dilution method; assay type: functional; settings: Staphylococcus aureus, 0021, 20 h; outline: as §2
# Staphylococcus aureus [37] = assay: Antimicrobial activity against methicillin-resistant Staphylococcus aureus 0022 after 20 hrs by serial twofold dilution method; assay type: functional; settings: Staphylococcus aureus, 0022, 20 h; outline: as §2
Compound,Activity (Staphylococcus aureus [1]),Activity (Staphylococcus aureus [2]),MIC (Staphylococcus aureus [20]) [µg/mL],MIC (Staphylococcus aureus [21]) [µg/mL],MIC (Staphylococcus aureus [22]) [µg/mL],MIC (Staphylococcus aureus [23]) [µg/mL],MIC (Staphylococcus aureus [24]) [µg/mL],MIC (Staphylococcus aureus [25]) [µg/mL],MIC (Staphylococcus aureus [26]) [µg/mL],MIC (Staphylococcus aureus [27]) [µg/mL],MIC (Staphylococcus aureus [28]) [µg/mL],MIC (Staphylococcus aureus [29]) [µg/mL],MIC (Staphylococcus aureus [30]) [µg/mL],MIC (Staphylococcus aureus [31]) [µg/mL],MIC (Staphylococcus aureus [32]) [µg/mL],MIC (Staphylococcus aureus [33]) [µg/mL],MIC (Staphylococcus aureus [34]) [µg/mL],MIC (Staphylococcus aureus [35]) [µg/mL],MIC (Staphylococcus aureus [36]) [µg/mL],MIC (Staphylococcus aureus [37]) [µg/mL],further results
COc1ccc(-c2cc(C=O)cc3ccc(O)c(OC)c23)cc1OC,inactive,–,–,–,–,–,–,–,–,–,–,–,–,–,–,–,–,–,–,–,–
COc1cc(-c2c3c(cc4cc(OC)c(O)cc24)C(=O)OC3)ccc1O [DETETRAHYDROCONIDENDRIN],inactive,Active,> 64,8,8,> 64,8,8,16,8,> 64,> 64,> 64,16,> 64,> 64,> 64,4,> 64,> 64,Activity (Staphylococcus aureus [3]): Active; Activity (Staphylococcus aureus [4]): Active; Activity (Staphylococcus aureus [5]): Active; Activity (Staphylococcus aureus [6]): Active; Activity (Staphylococcus aureus [7]): Active; Activity (Staphylococcus aureus [8]): Active; Activity (Staphylococcus aureus [9]): Active; Activity (Staphylococcus aureus [10]): Active; Activity (Staphylococcus aureus [11]): Active; Activity (Staphylococcus aureus [12]): Active; Activity (Staphylococcus aureus [13]): Active; Activity (Staphylococcus aureus [14]): Active; Activity (Staphylococcus aureus [15]): Active; Activity (Staphylococcus aureus [16]): Active; Activity (Staphylococcus aureus [17]): Active; Activity (Staphylococcus aureus [18]): Active; Activity (Staphylococcus aureus [19]): Active
COc1cc2c(cc1OC)C(O)c1c(C=O)cc3ccc(O)c(OC)c3c1-2 (stereo unspecified) [VITROFOLAL C],inactive,Active,> 64,64,> 64,> 64,64,64,64,64,> 64,> 64,> 64,64,> 64,> 64,> 64,64,> 64,> 64,Activity (Staphylococcus aureus [3]): Active; Activity (Staphylococcus aureus [4]): Active; Activity (Staphylococcus aureus [5]): Active; Activity (Staphylococcus aureus [6]): Active; Activity (Staphylococcus aureus [7]): Active; Activity (Staphylococcus aureus [8]): Active; Activity (Staphylococcus aureus [9]): Active; Activity (Staphylococcus aureus [10]): Active; Activity (Staphylococcus aureus [11]): Active; Activity (Staphylococcus aureus [12]): Active; Activity (Staphylococcus aureus [13]): Active; Activity (Staphylococcus aureus [14]): Active; Activity (Staphylococcus aureus [15]): Active; Activity (Staphylococcus aureus [16]): Active; Activity (Staphylococcus aureus [17]): Active; Activity (Staphylococcus aureus [18]): Active; Activity (Staphylococcus aureus [19]): Active
COc1cc2c(cc1OC)-c1c(c(C=O)cc3ccc(O)c(OC)c13)C2=O [VITROFOLAL D],inactive,Active,> 64,16,32,> 64,16,16,16,16,> 64,> 64,> 64,16,> 64,> 64,> 64,16,> 64,> 64,Activity (Staphylococcus aureus [3]): Active; Activity (Staphylococcus aureus [4]): Active; Activity (Staphylococcus aureus [5]): Active; Activity (Staphylococcus aureus [6]): Active; Activity (Staphylococcus aureus [7]): Active; Activity (Staphylococcus aureus [8]): Active; Activity (Staphylococcus aureus [9]): Active; Activity (Staphylococcus aureus [10]): Active; Activity (Staphylococcus aureus [11]): Active; Activity (Staphylococcus aureus [12]): Active; Activity (Staphylococcus aureus [13]): Active; Activity (Staphylococcus aureus [14]): Active; Activity (Staphylococcus aureus [15]): Active; Activity (Staphylococcus aureus [16]): Active; Activity (Staphylococcus aureus [17]): Active; Activity (Staphylococcus aureus [18]): Active; Activity (Staphylococcus aureus [19]): Active
COc1cc(-c2cc(C=O)cc3cc(OC)c(O)cc23)ccc1O [VITROFOLAL E],inactive,–,> 64,> 64,> 64,> 64,> 64,> 64,> 64,> 64,> 64,> 64,> 64,> 64,> 64,> 64,> 64,64,> 64,> 64,–
